Measured values reported in ChEMBL document CHEMBL1821575, “A novel amino-benzosuberone derivative is a picomolar inhibitor of mammalian aminopeptidase N/CD13” (Bioorg Med Chem, 2011).

Tests used:
[1] = biological target: T1, Cytosol aminopeptidase (Bos taurus, UniProt P00727); assay: Inhibition of bovine kidney cytosolic leucine aminopeptidase using L-leucine-p-nitroanilide as substrate after 30 mins by Dixon plot analysis
T1 sequence (P00727 whole entry): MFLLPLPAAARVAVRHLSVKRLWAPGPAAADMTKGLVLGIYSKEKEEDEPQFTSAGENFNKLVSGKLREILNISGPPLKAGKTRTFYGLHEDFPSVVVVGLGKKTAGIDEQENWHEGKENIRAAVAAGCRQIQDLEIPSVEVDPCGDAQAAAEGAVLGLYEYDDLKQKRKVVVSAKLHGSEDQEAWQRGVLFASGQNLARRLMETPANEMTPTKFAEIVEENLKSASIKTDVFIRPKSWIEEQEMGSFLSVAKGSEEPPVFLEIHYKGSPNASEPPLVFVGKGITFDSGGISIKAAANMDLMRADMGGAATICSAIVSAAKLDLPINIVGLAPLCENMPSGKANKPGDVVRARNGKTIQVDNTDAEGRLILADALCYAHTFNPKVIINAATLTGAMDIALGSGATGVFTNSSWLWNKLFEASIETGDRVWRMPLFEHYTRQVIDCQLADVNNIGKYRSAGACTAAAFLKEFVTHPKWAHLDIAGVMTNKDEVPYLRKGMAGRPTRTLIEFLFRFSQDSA
Method in brief: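 Cytosolic leucine aminopeptidase, purified by a published procedure, 20 Units per assay in 0.1 M Tris-HCl, 0.1 mM ZnCl2, 5 mM MnCl2, 1 M KCl, pH 8.0, at 30 °C. […] Ki came from Dixon plots of racemates.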

[2] = biological target: Bacterial leucyl aminopeptidase (Vibrio proteolyticus, UniProt Q01693); assay: Inhibition of Aeromonas proteolytica aminopeptidase using L-leucine-p-nitroanilide as substrate after 30 mins by Dixon plot analysis
Chain of Bacterial leucyl aminopeptidase (Q01693 whole entry): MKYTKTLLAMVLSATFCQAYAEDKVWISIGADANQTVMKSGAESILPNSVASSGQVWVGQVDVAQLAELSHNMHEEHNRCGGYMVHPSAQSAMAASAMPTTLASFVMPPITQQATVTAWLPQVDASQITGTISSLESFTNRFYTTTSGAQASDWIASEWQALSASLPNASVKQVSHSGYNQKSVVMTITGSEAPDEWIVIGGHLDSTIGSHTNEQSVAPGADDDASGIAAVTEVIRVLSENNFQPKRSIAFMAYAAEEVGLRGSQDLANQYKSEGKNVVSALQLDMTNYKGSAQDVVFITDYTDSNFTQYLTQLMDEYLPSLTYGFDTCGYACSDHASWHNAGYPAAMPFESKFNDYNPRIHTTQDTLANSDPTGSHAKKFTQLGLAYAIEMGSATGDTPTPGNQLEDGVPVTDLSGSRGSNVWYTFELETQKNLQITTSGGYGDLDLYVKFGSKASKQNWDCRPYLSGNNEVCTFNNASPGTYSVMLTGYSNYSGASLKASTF
Method in brief: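 Commercial Aeromonas proteolytica aminopeptidase, 2 mUnits per assay in 0.05 M Tris-HCl pH 7.5, 30 °C, started by adding enzyme. L-leucine-p-nitroanilide was set at its Km (0.02 mM). Release of p-nitroanilide was read continuously at 405 nm over 30 min for initial velocities. Ki was taken from Dixon plots, with racemic compounds tested up to their solubility limit.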

[3] = biological target: T2, Aminopeptidase N (Sus scrofa, UniProt P15145); assay: Inhibition of porcine kidney APN using L-leucine-p-nitroanilide as substrate after 30 mins by Dixon plot analysis
T2 sequence (P15145 whole entry): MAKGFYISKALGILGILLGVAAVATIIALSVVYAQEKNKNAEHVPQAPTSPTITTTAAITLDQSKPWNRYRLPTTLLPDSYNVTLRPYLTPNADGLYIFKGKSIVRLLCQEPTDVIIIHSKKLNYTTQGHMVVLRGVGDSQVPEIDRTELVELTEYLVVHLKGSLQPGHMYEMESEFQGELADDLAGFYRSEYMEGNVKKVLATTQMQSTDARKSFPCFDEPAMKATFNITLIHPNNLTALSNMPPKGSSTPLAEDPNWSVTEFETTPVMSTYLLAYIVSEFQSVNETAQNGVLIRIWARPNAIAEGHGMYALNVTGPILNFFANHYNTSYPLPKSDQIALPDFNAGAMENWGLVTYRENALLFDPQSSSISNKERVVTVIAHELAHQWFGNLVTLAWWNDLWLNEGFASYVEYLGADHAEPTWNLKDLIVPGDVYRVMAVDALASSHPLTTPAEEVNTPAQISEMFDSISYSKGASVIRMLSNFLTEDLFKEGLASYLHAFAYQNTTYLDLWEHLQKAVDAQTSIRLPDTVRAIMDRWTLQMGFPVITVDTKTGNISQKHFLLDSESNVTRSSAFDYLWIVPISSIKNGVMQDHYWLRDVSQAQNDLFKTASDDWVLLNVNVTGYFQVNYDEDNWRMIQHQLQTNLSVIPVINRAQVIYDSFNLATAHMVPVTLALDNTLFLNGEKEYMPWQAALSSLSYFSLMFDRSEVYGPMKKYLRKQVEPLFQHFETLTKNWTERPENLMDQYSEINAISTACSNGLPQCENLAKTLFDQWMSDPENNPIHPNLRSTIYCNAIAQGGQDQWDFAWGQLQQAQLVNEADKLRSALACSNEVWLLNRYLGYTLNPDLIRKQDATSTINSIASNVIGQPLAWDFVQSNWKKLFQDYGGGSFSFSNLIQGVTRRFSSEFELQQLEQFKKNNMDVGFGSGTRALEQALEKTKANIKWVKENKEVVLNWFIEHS

SMILES	Ki [1] [µM]	Ki [2] [µM]	Ki [3] [µM]
NC1CCc2cccc(Br)c2CC1=O (racemic)	> 100	213	
NC1CCc2ccc3ccccc3c2CC1=O (racemic)	> 100	> 100	0.1
NC1CCc2ccccc2CC1=O (racemic)	> 100	900	
NC1CCc2c(-c3ccccc3)ccc(Br)c2CC1=O (racemic)	> 100	> 100	0.07
NC1CCc2c(cccc2-c2ccccc2)CC1=O (racemic)	> 100	> 100	
NC1CCc2c(ccc3ccccc23)CC1=O (racemic)	> 100	> 100	0.04
NC1CCc2c(Br)ccc(Br)c2CC1=O (racemic)	> 100		0.006
NC1CCc2c(Br)ccc(-c3ccccc3)c2CC1=O (racemic)	70	39	
NC1CCc2c(-c3ccccc3)ccc(-c3ccccc3)c2CC1=O (racemic)	50	> 100	0.04
NC1CCc2c(Cl)cccc2CC1=O (racemic)	> 100	> 100	
NC1CCc2cccc(-c3ccccc3)c2CC1=O (racemic)	> 100	28	
NC1CCc2c(Br)cccc2CC1=O (racemic)	> 100	> 100	
